# Source: ChEMBL document CHEMBL4765452, “Discovery of (E)-N-(4-methyl-5-(3-(2-(pyridin-2-yl)vinyl)-1H-indazol-6-yl)thiazol-2-yl)-2-(4-methylpiperazin-1-yl)acetamide (IHMT-TRK-284) as a novel orally available type II TRK kinase inhibitor capable of overcoming multiple resistant mutants” (Eur J Med Chem, 2020)
# Active and inactive are the calls of the source. No cut-off for these calls is given here.
# Key:
# [1] = Apparent clearance in mouse at 1 mg/kg, iv; assay type: ADME, organism-based; conditions: in vivo
# [2] = molecular target: T1, Mast/stem cell growth factor receptor Kit (Homo sapiens, UniProt P10721); test: Inhibition of TEL fused KIT (unknown origin) transfected in mouse BAF3 cells assessed as growth inhibition after 72 hrs by CCK8 assay; assay type: cell-based
# T1 sequence (P10721 whole entry, the tested form may be a part): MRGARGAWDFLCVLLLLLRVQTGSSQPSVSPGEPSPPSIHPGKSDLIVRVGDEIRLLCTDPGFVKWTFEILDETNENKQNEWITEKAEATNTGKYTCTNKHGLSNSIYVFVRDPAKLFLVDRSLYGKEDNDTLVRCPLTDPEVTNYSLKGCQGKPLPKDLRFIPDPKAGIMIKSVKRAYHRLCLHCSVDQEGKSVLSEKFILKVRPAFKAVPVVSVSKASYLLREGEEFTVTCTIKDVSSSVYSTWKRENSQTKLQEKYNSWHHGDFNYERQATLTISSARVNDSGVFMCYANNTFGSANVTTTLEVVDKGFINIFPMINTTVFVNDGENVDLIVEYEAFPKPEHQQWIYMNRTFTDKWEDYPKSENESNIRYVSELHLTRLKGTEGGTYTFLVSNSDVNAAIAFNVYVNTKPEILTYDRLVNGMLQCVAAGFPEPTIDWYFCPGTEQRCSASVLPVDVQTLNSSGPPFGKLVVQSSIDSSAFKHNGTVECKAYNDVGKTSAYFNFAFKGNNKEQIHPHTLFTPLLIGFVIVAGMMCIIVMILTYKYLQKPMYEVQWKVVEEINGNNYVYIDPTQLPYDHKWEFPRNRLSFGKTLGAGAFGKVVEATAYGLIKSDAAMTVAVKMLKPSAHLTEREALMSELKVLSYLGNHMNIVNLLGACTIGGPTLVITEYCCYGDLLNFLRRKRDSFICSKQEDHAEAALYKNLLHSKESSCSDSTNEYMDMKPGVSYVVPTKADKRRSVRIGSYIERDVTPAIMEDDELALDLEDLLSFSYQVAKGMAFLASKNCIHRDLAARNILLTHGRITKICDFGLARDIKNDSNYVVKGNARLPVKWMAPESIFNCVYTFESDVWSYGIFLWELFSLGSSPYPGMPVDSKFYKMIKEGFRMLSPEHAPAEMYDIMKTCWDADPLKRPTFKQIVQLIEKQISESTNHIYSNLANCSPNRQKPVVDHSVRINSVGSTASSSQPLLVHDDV
# Outline: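 TEL-fusion isogenic BaF3 lines were built in-house and grown in RPMI 1640 with 10% FBS and 1% penicillin/streptomycin at 37 °C under 5% CO2. Cells were spun down before use.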
# [3] = system: High affinity nerve growth factor receptor (Homo sapiens), P04629 [G595R]; test: Inhibition of LMNA fused TRKA G595R mutant (unknown origin) transfected in mouse BAF3 cells assessed as growth inhibition after 72 hrs by CCK8 assay; assay type: cell-based
# Sequence of High affinity nerve growth factor receptor (Homo sapiens), P04629 [G595R] (P04629 whole entry G595R, looked up, the tested form may be a part): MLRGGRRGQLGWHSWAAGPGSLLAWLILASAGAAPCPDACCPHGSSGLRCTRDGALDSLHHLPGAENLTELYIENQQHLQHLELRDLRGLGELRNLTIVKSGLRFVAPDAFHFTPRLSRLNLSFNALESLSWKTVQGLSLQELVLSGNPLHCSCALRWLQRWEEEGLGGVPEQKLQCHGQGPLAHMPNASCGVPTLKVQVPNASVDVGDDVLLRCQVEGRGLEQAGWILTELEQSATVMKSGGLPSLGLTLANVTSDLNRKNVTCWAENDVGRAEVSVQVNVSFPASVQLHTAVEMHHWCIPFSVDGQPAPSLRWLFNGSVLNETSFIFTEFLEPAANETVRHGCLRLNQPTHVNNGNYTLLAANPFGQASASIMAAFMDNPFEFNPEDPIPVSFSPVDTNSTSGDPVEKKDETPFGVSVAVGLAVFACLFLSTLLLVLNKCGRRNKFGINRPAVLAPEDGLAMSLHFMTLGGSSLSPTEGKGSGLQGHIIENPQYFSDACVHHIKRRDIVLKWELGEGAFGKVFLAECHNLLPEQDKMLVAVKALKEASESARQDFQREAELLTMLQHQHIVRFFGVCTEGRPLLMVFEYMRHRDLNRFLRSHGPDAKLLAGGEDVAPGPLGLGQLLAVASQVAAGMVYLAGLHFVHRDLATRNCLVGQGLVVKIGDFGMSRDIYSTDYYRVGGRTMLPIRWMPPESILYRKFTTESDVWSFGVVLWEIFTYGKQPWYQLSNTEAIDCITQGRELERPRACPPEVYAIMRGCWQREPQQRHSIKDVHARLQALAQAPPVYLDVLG
# [4] = system: High affinity nerve growth factor receptor (Homo sapiens), P04629 [G667C]; test: Inhibition of LMNA fused TRKA G667C mutant (unknown origin) transfected in mouse BAF3 cells assessed as growth inhibition after 72 hrs by CCK8 assay; assay type: cell-based
# Sequence of High affinity nerve growth factor receptor (Homo sapiens), P04629 [G667C] (P04629 whole entry G667C, looked up, the tested form may be a part): as the sequence (P04629 whole entry G595R, looked up, the tested form may be a part) above, with R595G, G667C counted along it
# Outline: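 TEL- or LMNA-fusion isogenic BaF3 lines grown in RPMI 1640 with 10% FBS and 1% penicillin/streptomycin at 37 °C, 5% CO₂; suspension cells collected by spinning at 800 rpm for 4 min before use; growth inhibition scored as GI₅₀.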
# [5] = molecular target: T1, Mast/stem cell growth factor receptor Kit; test: Inhibition of human KIT by Z-LYTE or ADP-Glo assay
# Outline: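 Purified kinase proteins tested biochemically in Z'LYTE or ADP-Glo format.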
# [6] = Inhibition of LMNA fused TRKA F589L mutant (unknown origin) transfected in mouse BaF3 cells assessed as reduction in phosphorylation at Y490 residue after 2 hrs by Western blot analysis; conditions: Homo sapiens, BaF3, 2 h
# [7] = Antiproliferative activity against human KM-12-LUC cells harboring […] fused TRKA assessed as growth inhibition after 72 hrs by CCK8 assay; assay type: functional; conditions: KM12-Luc
# Outline: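 KM-12-LUC cells seeded at 3 × 10⁴ cells/mL, incubated overnight at 37 °C, 5% CO₂, then medium replaced with fresh medium containing a range of compound concentrations for 72 h; viability read by CCK-8 absorbance at 450 nm, normalized to DMSO control, GI₅₀ from curve fitting.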
# [8] = molecular target: High affinity nerve growth factor receptor (Homo sapiens, UniProt P04629); test: Inhibition of TRKA in human KM-12-LUC cells assessed as reduction in TRKA phosphorylation at Y490 residue at 0.01 uM after 2 hrs by Western blot analysis; assay type: cell-based; conditions: KM12-Luc
# Sequence of High affinity nerve growth factor receptor (P04629 33-796 limits assumed): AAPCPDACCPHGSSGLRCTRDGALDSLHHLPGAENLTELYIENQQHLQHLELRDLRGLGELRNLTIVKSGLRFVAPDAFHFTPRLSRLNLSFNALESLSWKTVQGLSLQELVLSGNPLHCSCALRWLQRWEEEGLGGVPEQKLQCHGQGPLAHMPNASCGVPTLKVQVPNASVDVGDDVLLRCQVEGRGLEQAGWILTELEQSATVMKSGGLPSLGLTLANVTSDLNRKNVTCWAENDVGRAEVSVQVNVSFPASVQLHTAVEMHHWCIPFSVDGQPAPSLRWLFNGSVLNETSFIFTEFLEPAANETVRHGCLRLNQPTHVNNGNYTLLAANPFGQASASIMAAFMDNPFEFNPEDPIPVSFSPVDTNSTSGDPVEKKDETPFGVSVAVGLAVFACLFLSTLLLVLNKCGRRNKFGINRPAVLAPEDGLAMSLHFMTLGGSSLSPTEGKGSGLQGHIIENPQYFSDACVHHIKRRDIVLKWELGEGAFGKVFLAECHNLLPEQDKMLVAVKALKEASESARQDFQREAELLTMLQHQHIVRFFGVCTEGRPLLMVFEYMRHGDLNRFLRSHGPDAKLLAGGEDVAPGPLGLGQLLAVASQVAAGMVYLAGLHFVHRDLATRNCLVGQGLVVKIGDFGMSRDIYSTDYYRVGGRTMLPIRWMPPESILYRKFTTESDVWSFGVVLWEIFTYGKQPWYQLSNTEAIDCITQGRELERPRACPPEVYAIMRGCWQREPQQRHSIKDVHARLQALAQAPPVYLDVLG
# Outline: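 KM-12-LUC cells cultured in RPMI 1640 with 10% FBS and 1% penicillin/streptomycin. Serially diluted compound applied for 2 h. Cells collected and lysed, and lysates analysed by western blotting for phospho-TRKA Y490, AKT T308/S473 and ERK1/2 T202/Y204.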
# [9] = Apparent volume of distribution in mouse at 10 mg/kg, po; assay type: ADME, organism-based; conditions: in vivo
# [10] = AUC (0 to t) in Sprague-Dawley rat at 1 mg/kg, iv; assay type: ADME, organism-based; parameters: dose 1 mg/kg; conditions: in vivo
# Outline: (§1)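 Intravenous and oral arms were run in parallel in each species (mice, Sprague Dawley rats, beagle dogs). Exposure is reported as AUC0-t in ng/mL·h.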
# [11] = Half life in Sprague-Dawley rat at 10 mg/kg, po; assay type: ADME, organism-based; conditions: in vivo
# [12] = AUC (0 to t) in Beagle dog at 1 mg/kg, iv; assay type: ADME, organism-based, Canis lupus familiaris; parameters: dose 1 mg/kg; conditions: in vivo; outline: as §1
# [13] = AUC (0 to t) in Beagle dog at 5 mg/kg, po; assay type: ADME, organism-based, Canis lupus familiaris; parameters: dose 5 mg/kg; conditions: in vivo; outline: as §1
# [14] = Tmax in Beagle dog at 1 mg/kg, iv; assay type: ADME, organism-based, Canis lupus familiaris; conditions: in vivo
# Outline: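 Single-dose PK in mice, Sprague Dawley rats and beagle dogs, given i.v. (1 mg/kg) or p.o. (10 mg/kg mice and rats; 5 mg/kg dogs). AUC0-t, T1/2, Tmax and oral bioavailability (F) derived from plasma profiles.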
# [15] = Apparent clearance in Beagle dog at 1 mg/kg, iv; assay type: ADME, organism-based, Canis lupus familiaris; conditions: in vivo
# [16] = Antitumor activity against human […] cells xenografted in nude mouse assessed as tumor growth inhibition at 80 mg/kg, po administered once daily for 10 days relative to control; assay type: functional; conditions: KM12-Luc, 240 h, time 10 day, read-out: TGI
# Outline: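 Nu/nu mice given 5 million KM-12-LUC cells in DMEM, 1:1 with matrigel, injected subcutaneously into the right flank; oral gavage started at tumor size 150–200 mm³, 5 mice per group, compound in 0.5% methylcellulose/0.4% Tween 80 in ddH₂O; body weight and tumor volume [(W²×L)/2] measured daily; TGI versus vehicle.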
# BaF3 [17] = test: Antitumor activity against mouse BAF3 cells harboring LMNA fused TRKA-G667S mutant allografted in nude mouse assessed as tumor growth inhibition at 80 mg/kg, po administered twice daily for 10 days relative to control; assay type: functional; conditions: 240 h, time 10 day, read-out: TGI
# Outline: (§2)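 Nu/nu mice given 1 million BaF3 cells (TEL-TRKA, TEL-TRKB, TEL-TRKC, LMNA-TRKA-F589L or LMNA-TRKA-G667S) in DMEM, 1:1 with matrigel, injected subcutaneously into the right flank; oral gavage began at 200–400 mm³, 5 mice per group, compound in 0.5% methylcellulose/0.4% Tween 80 in ddH₂O, 10 days; tumor volume [(W²×L)/2] and body weight recorded daily; TGI versus vehicle.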
# BaF3 [18] = test: Antitumor activity against mouse BAF3 cells harboring LMNA fused TRKA-F589L mutant allografted in nude mouse assessed as tumor growth inhibition at 40 mg/kg, po administered once daily for 10 days relative to control; assay type: functional; conditions: 240 h, time 10 day, read-out: TGI; outline: as §2
# [19] = Toxicity in mouse xenografted with mouse BAF3 cells harboring TEL fused TRKA assessed as effect on animals behaviour at 40 to 80 mg/kg, po administered once daily for 10 days; assay type: organism-based; conditions: in vivo, 240 h, dose 40-80 mg/kg/day, time 10 day
# Outline: (§3)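 nu/nu mice were given subcutaneous right-flank implants in 1:1 DMEM/matrigel: 1 million BaF3 fusion cells or 5 million KM-12-LUC cells. Oral gavage started at 150–200 mm3 (xenograft) or 200–400 mm3 (allograft). Dosing used 40 or 80 mg/kg in HKI vehicle (0.5% methylcellulose/0.4% Tween 80 in ddH2O), with 5 mice per group. Body weight was recorded daily and behaviour observed.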
# [20] = Toxicity in mouse xenografted with mouse BAF3 cells harboring TEL fused TRKC assessed as effect on animals behaviour at 40 to 80 mg/kg, po administered once daily for 10 days; assay type: organism-based; conditions: in vivo, 240 h, dose 40-80 mg/kg/day, time 10 day; outline: as §3
# [21] = Toxicity in mouse xenografted with mouse BAF3 cells harboring […] TRKA-G667S mutant assessed as effect on abnormal behaviour at 40 to 80 mg/kg, po administered twice daily for 10 days; assay type: organism-based; conditions: in vivo, 240 h, dose 40-80 mg/kg, time 10 day; outline: as §3
# [22] = Toxicity in mouse xenografted with mouse BAF3 cells harboring […] TRKA-F589L mutant assessed as effect on abnormal behaviour at 40 to 80 mg/kg, po administered once daily for 10 days; assay type: organism-based; conditions: in vivo, 240 h, dose 40-80 mg/kg/day, time 10 day; outline: as §3
smiles,measurement,setting,value
Cc1nc(NC(=O)CN2CCN(C)CC2)sc1-c1ccc2c(/C=C/c3ccccn3)n[nH]c2c1,CLz/F,[1],21.7 mL/min/kg
same,GI50,[2],923 nM
same,GI50,[3],194 nM
same,GI50,[4],34 nM
same,IC50,[5],2170 nM
same,EC50,[6],21 nM
same,GI50,[7],2 nM
same,inhibition,[8],Active
same,Vz,[9],31.567 L/kg
same,AUC(0-t),[10],393 ng·h/mL
same,t1/2,[11],2.5 h
same,AUC(0-t),[12],323 ng·h/mL
same,AUC(0-t),[13],464 ng·h/mL
same,Tmax,[14],4.8 min
same,CLz/F,[15],47.68 mL/min/kg
same,inhibition in vivo at 80 mg/kg/day,[16],94.7%
same,inhibition in vivo at 80 mg/kg,BaF3 [17],89.1%
same,inhibition in vivo at 40 mg/kg/day,BaF3 [18],80%
same,Activity,[19],Non-Toxic
same,Activity,[20],Non-Toxic
same,Activity,[21],Non-Toxic
same,Activity,[22],Non-Toxic
